We go through one compound from ChEMBL document CHEMBL3351316, “Scaffold hopping approach on the route to selective tankyrase inhibitors” (Eur J Med Chem, 2014).

Assay [1] concerns the target Protein mono-ADP-ribosyltransferase PARP14 (Homo sapiens) (UniProt Q460N5). Kind of assay: Inhibition of human recombinant PARP14 at 10 uM incubated for 1 hr using NAD+, biotinylated NAD+ and activated DNA by luminescence based assay. In outline:
(§1)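 Recombinant PARP enzyme reactions were run in duplicate for 1 h at rt on histone-coated plates in Tris·HCl pH 8.0 buffer with NAD+, biotinylated NAD+ and activated DNA. Detection used streptavidin-HRP for 30 min at rt, then a chemiluminescent developer. % inhibition = 100 − % activity, scaled between the no-compound (100%) and no-enzyme (0%) signals.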

For assay [2], the target named is T1, Poly [ADP-ribose] polymerase tankyrase-2 (Homo sapiens, UniProt Q9H2K2).
T1 sequence (Q9H2K2 whole entry): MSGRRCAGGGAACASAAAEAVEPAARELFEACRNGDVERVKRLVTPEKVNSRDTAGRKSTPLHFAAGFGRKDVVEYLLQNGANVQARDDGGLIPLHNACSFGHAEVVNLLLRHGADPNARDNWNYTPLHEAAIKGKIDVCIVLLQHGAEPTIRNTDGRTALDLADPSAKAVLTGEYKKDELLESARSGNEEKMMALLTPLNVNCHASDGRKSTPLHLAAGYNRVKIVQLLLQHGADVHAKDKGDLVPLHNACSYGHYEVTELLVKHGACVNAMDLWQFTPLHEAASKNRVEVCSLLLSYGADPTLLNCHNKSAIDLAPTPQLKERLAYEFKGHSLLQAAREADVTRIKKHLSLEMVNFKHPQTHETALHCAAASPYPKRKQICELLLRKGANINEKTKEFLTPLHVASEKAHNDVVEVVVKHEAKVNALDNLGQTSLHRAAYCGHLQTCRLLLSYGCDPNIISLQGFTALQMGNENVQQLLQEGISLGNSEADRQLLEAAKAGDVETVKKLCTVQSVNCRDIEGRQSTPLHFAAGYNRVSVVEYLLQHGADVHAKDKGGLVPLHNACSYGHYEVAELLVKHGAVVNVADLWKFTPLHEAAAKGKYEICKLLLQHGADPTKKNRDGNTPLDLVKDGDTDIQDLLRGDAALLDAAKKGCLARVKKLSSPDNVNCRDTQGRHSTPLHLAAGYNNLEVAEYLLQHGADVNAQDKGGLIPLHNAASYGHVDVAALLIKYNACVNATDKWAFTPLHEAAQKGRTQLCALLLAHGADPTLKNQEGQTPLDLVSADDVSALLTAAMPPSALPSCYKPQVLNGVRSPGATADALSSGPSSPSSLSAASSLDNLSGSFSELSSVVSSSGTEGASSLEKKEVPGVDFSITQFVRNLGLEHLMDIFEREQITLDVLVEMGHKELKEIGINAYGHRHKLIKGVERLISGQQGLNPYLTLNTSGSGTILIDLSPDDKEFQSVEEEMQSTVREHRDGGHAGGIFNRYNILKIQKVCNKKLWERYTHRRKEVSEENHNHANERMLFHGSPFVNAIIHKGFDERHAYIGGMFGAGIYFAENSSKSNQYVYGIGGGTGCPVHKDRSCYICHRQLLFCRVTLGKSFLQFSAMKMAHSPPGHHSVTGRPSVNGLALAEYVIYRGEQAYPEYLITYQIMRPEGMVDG
Kind of assay: Inhibition of GST-tagged human recombinant TNKS2 incubated for 1 hr using NAD+, biotinylated NAD+ and activated DNA by luminescence based assay.

The next assay deals with DLD-1. The assay is described as follows: Growth inhibition of human DLD1 cells at 1 uM to 10 uM. The class given is functional, cell-based. In outline:
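DLD-1 colorectal cancer cells seeded at 5 × 10^3 in a colony growth assay. Cells were dosed daily with 1, 5 or 10 μM compound in DMSO, with DMSO alone as the negative control. After 10 days cells were fixed in 10% methanol/acetic acid, stained with 1% crystal violet and quantified by image analysis. Mean ± SEM of at least three independent experiments.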

Assay [3] deals with T2, Protein mono-ADP-ribosyltransferase PARP12 (Homo sapiens) (UniProt Q9H0J9).
T2 sequence (whole entry): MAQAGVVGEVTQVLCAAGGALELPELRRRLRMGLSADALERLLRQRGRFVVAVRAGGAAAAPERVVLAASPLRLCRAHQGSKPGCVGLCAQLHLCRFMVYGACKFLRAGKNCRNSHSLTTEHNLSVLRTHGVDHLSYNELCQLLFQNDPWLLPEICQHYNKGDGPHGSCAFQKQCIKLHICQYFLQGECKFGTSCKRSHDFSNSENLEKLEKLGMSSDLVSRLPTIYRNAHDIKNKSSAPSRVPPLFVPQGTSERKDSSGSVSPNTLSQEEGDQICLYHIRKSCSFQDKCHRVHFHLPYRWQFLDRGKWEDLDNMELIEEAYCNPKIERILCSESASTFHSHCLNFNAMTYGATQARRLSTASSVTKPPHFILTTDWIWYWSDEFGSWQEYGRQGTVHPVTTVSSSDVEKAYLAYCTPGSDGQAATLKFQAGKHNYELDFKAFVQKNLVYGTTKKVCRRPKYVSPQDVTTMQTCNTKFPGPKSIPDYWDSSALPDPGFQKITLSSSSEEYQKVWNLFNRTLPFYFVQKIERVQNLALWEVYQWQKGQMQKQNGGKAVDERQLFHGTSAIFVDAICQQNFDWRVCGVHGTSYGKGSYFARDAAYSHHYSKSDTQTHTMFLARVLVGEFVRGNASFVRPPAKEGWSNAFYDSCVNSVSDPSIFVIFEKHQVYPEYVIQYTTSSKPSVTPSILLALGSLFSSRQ
Kind of assay: Inhibition of human recombinant PARP12 at 10 uM incubated for 1 hr using NAD+, biotinylated NAD+ and activated DNA by luminescence based assay. The method, boiled down: as §1

The source made the active and inactive calls. The rule behind the calls is not given here.

Sequence of Protein mono-ADP-ribosyltransferase PARP14 (Homo sapiens) (Q460N5 whole entry): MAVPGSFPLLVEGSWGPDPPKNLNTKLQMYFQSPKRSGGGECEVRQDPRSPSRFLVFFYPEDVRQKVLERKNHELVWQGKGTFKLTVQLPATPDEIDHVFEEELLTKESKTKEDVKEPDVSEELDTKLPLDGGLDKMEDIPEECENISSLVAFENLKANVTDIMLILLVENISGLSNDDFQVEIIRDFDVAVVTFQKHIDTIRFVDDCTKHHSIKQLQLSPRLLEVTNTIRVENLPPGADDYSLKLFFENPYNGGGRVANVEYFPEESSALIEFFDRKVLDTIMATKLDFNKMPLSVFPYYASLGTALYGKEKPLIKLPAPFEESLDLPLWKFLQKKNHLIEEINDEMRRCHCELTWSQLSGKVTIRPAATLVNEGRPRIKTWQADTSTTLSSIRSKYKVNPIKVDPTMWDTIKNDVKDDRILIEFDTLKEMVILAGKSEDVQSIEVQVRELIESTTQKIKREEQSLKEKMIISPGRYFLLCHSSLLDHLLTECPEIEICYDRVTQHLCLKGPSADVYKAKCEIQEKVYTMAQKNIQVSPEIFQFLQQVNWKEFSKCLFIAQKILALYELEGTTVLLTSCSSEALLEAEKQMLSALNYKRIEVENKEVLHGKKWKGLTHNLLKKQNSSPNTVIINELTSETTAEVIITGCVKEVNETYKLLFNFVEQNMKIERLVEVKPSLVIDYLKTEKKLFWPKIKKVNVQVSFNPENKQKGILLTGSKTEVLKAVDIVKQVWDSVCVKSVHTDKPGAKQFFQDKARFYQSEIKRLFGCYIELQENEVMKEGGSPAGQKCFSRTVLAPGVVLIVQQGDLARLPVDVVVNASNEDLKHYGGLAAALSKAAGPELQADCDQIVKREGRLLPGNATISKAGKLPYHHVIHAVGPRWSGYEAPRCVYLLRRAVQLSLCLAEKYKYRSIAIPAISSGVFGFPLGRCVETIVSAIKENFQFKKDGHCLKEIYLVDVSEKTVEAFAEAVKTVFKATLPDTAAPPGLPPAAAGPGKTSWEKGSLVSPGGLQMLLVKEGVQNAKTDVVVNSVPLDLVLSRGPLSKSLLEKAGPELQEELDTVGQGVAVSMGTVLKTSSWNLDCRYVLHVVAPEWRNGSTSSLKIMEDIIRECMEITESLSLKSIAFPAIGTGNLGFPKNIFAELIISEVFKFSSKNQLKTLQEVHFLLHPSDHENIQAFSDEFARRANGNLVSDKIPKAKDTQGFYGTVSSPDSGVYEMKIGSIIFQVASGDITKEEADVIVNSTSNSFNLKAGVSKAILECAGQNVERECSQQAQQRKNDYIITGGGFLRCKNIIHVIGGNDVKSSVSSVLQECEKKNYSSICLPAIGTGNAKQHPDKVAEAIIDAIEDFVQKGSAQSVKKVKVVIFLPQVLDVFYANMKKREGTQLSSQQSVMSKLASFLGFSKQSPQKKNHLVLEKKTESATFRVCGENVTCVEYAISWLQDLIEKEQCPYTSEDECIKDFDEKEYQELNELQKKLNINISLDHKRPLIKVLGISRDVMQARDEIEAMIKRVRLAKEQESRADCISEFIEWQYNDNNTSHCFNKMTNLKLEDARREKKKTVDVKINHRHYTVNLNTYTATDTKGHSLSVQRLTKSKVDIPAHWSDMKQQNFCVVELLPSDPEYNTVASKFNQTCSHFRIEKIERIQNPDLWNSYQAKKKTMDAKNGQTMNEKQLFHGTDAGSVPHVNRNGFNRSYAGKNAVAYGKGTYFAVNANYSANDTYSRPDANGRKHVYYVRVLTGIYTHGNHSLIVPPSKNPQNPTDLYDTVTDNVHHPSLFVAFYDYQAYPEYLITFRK

In the case of `CC(C)(C)c1ccc(-c2nc3c(sc4ccccc43)c(=O)[nH]2)cc1`, the inhibition was 0% in assay [1] and 14% in assay [3]. In assay [2], the IC50 came to 28.6 nM. In addition, in the assay on DLD-1, the “growth inhibition (GI)” value was “Active”.

The inhibition is the relative decrease from the control value, in per cent. By IC50 is commonly meant the concentration needed to halve the response being measured.
